Reference: PubChem BioAssay
Inconclusive results are not listed.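 How the source made its calls, unless noted: active means growth inhibition above 25% in both replicates, a cutoff set 3 SD above the mean; inconclusive means above 25% in only one replicate; inactive means the rest.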

Tests used:
[1] = OD615 S. cerevisiae growth inhibition, permissive medium, pilot counter-assay, permissive growth control for S. cerevisiae lifespan shortening project (AID 705); details: OD615, 24 h, at 10 µM, stronger effect = higher value
Summary of the method: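 Timing: 24 h exposure, 30 °C / Material: Saccharomyces cerevisiae strain carrying genetically modified DeaD replicative-lifespan system / Signal: OD at 615 nm / Compound: 10 µM single dose, 0.25% DMSO / Medium: SC raffinose/galactose permissive medium / Evaluation: reduction in yeast growth (OD615)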

[2] = Restrictive medium S. cerevisiae growth inhibition, OD615, pilot screen of yeast lifespan reduction project, restrictive growth control (AID 706;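 active means growth inhibition above a set limit, 3 SD over mean compound inhibition, in both replicates, cut at about 43% in these data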;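 further: modified DeaD lifespan yeast strain shifted to restrictive glucose medium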); details: OD615, 48 h, at 10 µM, stronger effect = higher value
Summary of the method: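 System: Engineered S. cerevisiae DeaD strain | Detection: OD615 | Buffer or medium: CSMM-D glucose medium | Doses: 10 µM compound, 0.25% DMSO | Timing: 4 h pre-growth plus 48 h compound exposure, 30 °C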

[3] = viability gain of MRP-1-high H69AR cells under doxorubicin, pilot screen, MRP-1 activator project, CellTiter-Glo, duplicate (AID 807;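 active means viability increase at or above a cutoff of the median across tested compounds plus 3 SD, cut at about 8.5% in these data, passing the limit was not always enough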;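 further: compound pretreatment 18-22 h then 72 h combined with doxorubicin; 0% = doxorubicin alone and 100% = vehicle without doxorubicin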); details: H69AR viability with doxorubicin, CellTiter-Glo luminescence; at 10 µM; stronger effect = higher value
[4] = growth suppression of beta-catenin knockout HCT116, pilot screen, human colon tumor cells (AID 823;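 active means cell viability at or below a set limit in both duplicate runs, the limit being the all-compound median minus 4 SD, cut at about 23% in these data, passing the limit was not always enough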;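 further: 0% = wells killed by 20 µM Hyamine and 100% = untreated DMSO cell wells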); details: CellTiter-Glo, 60 h, at 10 µM, stronger effect = lower value
[5] = growth suppression of PTEN-deleted HCT116, pilot screen, cell-based, HCT116 clonal line, CellTiter-Glo (AID 824;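 active means viability at or below 27.92% in each of two runs, the all-compound median minus 4 SD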;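 further: 0% = 20 µM Hyamine control and 100% = vehicle cell control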); details: 60 h, at 10 µM, stronger effect = lower value
[6] = inhibitors of the yeast RAM network, pilot screen, dse1pr::URA3 reporter, 5-FOA selection (AID 869;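 active means inhibition over a set limit, the all-compound mean plus 3 SD, in both replicate runs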;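 further: 0% = DMSO wells with no growth and 100% = 10 µM 1-NA-PP1 with full growth; RAM network block rescues cells from 5-FOA so hits raise OD615 growth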); details: S. cerevisiae dse1pr::URA3 5-FOA growth, OD615, 2 d; at 10 µM; stronger effect = higher value; strain carries analog-sensitive mutant Cbk1 kinase
[7] = RAM signaling pathway blockade in yeast – S. cerevisiae, Pdr1DBD-CYC8 efflux-inhibited sensitized strain, primary screen (AID 1298;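 active means RAM network inhibition above 8.4% in each of two replicates, 3 SD over the compound average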;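 further: 0% = DMSO untreated cells without growth and 100% = 10 µM 1-NA-PP1 full growth; higher means more yeast growth rescued from 5-FOA killing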); details: S. cerevisiae cbk1-as DSE1-URA3 strain, 5-FOA growth OD615, 2 d; at 50 µM; stronger effect = higher value

O=C(CC1Oc2ccccc2NC1=O)NCc1ccccc1 (stereo not drawn)
inactive: growth inhibition [1] 0.945% | growth inhibition [2] -4.32% | viability increase [3] -0.93% | viability [4] 105% | viability [5] 100% | inhibition [6] 3.42% | RAM network inhibition [7] 4.73%

CC1=NC2(CCCc3c2no[n+]3[O-])N(O)C1(C)C (stereo not drawn)
inactive: growth inhibition [1] 6.66% | growth inhibition [2] 3.75% | viability increase [3] -1.89% | viability [4] 101% | viability [5] 98.7% | inhibition [6] 1.36% | RAM network inhibition [7] 1.51%

CC(C)(C)C1(C)OC(C(N)=O)C(C(N)=O)O1 (stereo not drawn)
inactive: growth inhibition [1] -7.22% | growth inhibition [2] -1.06% | viability increase [3] 0.03% | viability [4] 98.2% | viability [5] 95.7% | inhibition [6] 0.785% | RAM network inhibition [7] 1.14%

CC1(C)Oc2ccc3ccc(=O)oc3c2/C(=C/Nc2ccccn2)C1=O
inactive: growth inhibition [1] -22.4% | growth inhibition [2] -16% | viability increase [3] -1.39% | viability [4] 95% | viability [5] 93.3% | inhibition [6] 4.12% | RAM network inhibition [7] 6.38%

CCOC(=O)C1CCN(C(=O)COc2cc(C)c(Br)c(C)c2)CC1
inactive: growth inhibition [1] -2.41% | growth inhibition [2] -16.5% | viability increase [3] -3.43% | viability [4] 94.4% | viability [5] 85.3% | inhibition [6] 1.47% | RAM network inhibition [7] 1.59%

CC(C)N1C(=O)CCC1C(=O)NCc1ccccc1Cl (stereo not drawn)
inactive: growth inhibition [1] -8.36% | growth inhibition [2] -6.72% | viability increase [3] -2.27% | viability [4] 96% | viability [5] 98.9% | inhibition [6] 1.68% | RAM network inhibition [7] 0.01%

CCOC(=O)CSc1nc(C)cc(Oc2ccc(=O)n(C)n2)n1
inactive: growth inhibition [1] -17.4% | growth inhibition [2] -8.09% | viability increase [3] 0.54% | viability [4] 102% | viability [5] 97.5% | inhibition [6] 1.12% | RAM network inhibition [7] 0.42%

O=C1CC(c2ccccc2)C(C(=O)Nc2ccccc2F)N1 (stereo not drawn)
inactive: growth inhibition [1] -17.2% | growth inhibition [2] 2% | viability increase [3] -0.74% | viability [4] 104% | viability [5] 99.3% | inhibition [6] 0.81% | RAM network inhibition [7] 4.18%

CCCCN(C)Cc1c(C)[nH]c2ccc(OCC)cc2c1=O
inactive: growth inhibition [1] -11.7% | growth inhibition [2] -20% | viability increase [3] -0.94% | viability [4] 93.6% | viability [5] 97.9% | inhibition [6] 1.4% | RAM network inhibition [7] 4.04%

CCOC(=O)c1cnc2c(C)c(Cl)ccc2c1N1CCOCC1
inactive: growth inhibition [1] -1.27% | growth inhibition [2] -2.46% | viability increase [3] -6.05% | viability [4] 77% | viability [5] 81.3% | inhibition [6] 0.755% | RAM network inhibition [7] 3.29%

CC1(C)CC(=O)C2=C(C1)OC(N)=C(C#N)C21CCN(Cc2ccccc2)CC1
inactive: growth inhibition [1] -19.9% | growth inhibition [2] -21.6% | viability increase [3] -3.46% | viability [4] 97.7% | viability [5] 97.6% | inhibition [6] 2.13% | RAM network inhibition [7] 5.53%

CCOc1ccccc1NC(=O)CN(c1cc(C)cc(C)c1)S(=O)(=O)c1c(C)noc1C
inactive: growth inhibition [1] -22.6% | growth inhibition [2] -12.1% | viability increase [3] -1.39% | viability [4] 106% | viability [5] 95.1% | inhibition [6] 1.51% | RAM network inhibition [7] 1.81%

COc1cccc(NC2=CC(=O)CC(C)(C)C2)c1
inactive: growth inhibition [1] 4.23% | growth inhibition [2] 0.02% | viability increase [3] -0.06% | viability [4] 95% | viability [5] 99.2% | inhibition [6] 0.5% | RAM network inhibition [7] 1.95%

COc1ccc2ccccc2c1C1CC(=O)N2CN(C3CCCCC3)CSC2=C1C#N (stereo not drawn)
inactive: growth inhibition [1] 2.87% | growth inhibition [2] 25.4% | viability increase [3] -4.9% | viability [4] 81.3% | viability [5] 76.4% | inhibition [6] 2.05% | RAM network inhibition [7] 4.86%
